Data set [1] relates to Mycobacterium tuberculosis. In words: Antitubercular activity against dormant stage of Mycobacterium tuberculosis H37Ra ATCC 25177 infected in human THP1 cells after 12 days by nitrate reductase assay. It counts as functional. The conditions noted are these: H37Ra ATCC 25177, 288 h. Summed up:
(§1)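 Ex vivo test of H37Ra in THP-1 cells by nitrate reductase assay, absorbance read at 540 nm. Active stage incubated 8 days and dormant stage 12 days. H37Ra (ATCC 25177) grown in M. pheli medium to OD 1.0 and subcultured once from -70°C stock.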

The subject of data set [2] is Mycobacterium tuberculosis. Put plainly: Antitubercular activity against active stage of Mycobacterium tuberculosis H37Ra ATCC 25177 infected in human THP1 cells after 8 days by nitrate reductase assay. Format: functional. The note with it: H37Ra ATCC 25177, 192 h. Summed up: as §1
In data set [3] the test system is Mycobacterium tuberculosis. In words: Antitubercular activity against dormant stage of Mycobacterium tuberculosis H37Ra ATCC 25177 after 12 days by XTT reduction menadione assay. Format: functional. The conditions noted are these: H37Ra ATCC 25177, 288 h. Summed up: (§2)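 M. tuberculosis H37Ra (ATCC 25177), grown to log phase (OD 1.0) in M. pheli medium from -70°C stock, subcultured once before inoculation. Incubation 8 days (active) or 12 days (dormant). XRMA read-out as absorbance at 470 nm.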

Data set [4] relates to Mycobacterium tuberculosis. In words: Antitubercular activity against active stage of Mycobacterium tuberculosis H37Ra ATCC 25177 after 8 days by XTT reduction menadione assay. It counts as functional. The note with it: H37Ra ATCC 25177, 192 h. Summed up: as §2
Background: Tetrazolium dyes change colour on reduction, which living cells bring about.

Data set [5] in a line: Cytotoxicity against human THP1 cells assessed as growth inhibition by MTT assay. It counts as cell-based. The note with it: THP-1 cells. Summed up: (§3)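 MTT assay in duplicate on THP-1 leukaemia, A549 lung adenocarcinoma, PANC-1 pancreatic adenocarcinoma and HeLa cervical carcinoma cells, all obtained from ECCC.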
The nature of data set [6]: Cytotoxicity against human A549 cells assessed as growth inhibition by MTT assay. Format: cell-based. Summed up:
as §3

The nature of data set [7]: Cytotoxicity against human PANC1 cells assessed as growth inhibition by MTT assay. It counts as cell-based. The conditions noted are these: PANC-1 cells. Summed up: as §3
The nature of data set [8]: Cytotoxicity against human HeLa cells assessed as growth inhibition by MTT assay. Format: cell-based. Summed up: as §3
Data set [9] in a line: Selectivity index, ratio of GI50 for human A549 cells to MIC for dormant stage of Mycobacterium tuberculosis H37Ra ATCC 25177 infected in human THP1 cells. Format: toxicity, cell-based. The conditions noted are these: read-out: Selectivity Index. Summed up:
(§4)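 Selectivity index is the cytotoxic GI50 against the named human cell line divided by the antimycobacterial value. Activity counted as specific when SI >10.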

Data set [10] can be described thus: Selectivity index, ratio of GI50 for human A549 cells to MIC for dormant stage of Mycobacterium tuberculosis H37Ra ATCC 25177. The note with it: read-out: Selectivity Index. Format: toxicity. Summed up:
as §4

Data set [11] in a line: Selectivity index, ratio of GI50 for human PANC1 cells to MIC for dormant stage of Mycobacterium tuberculosis H37Ra ATCC 25177 infected in human THP1 cells. Format: toxicity, cell-based. The conditions noted are these: PANC-1 cells, read-out: Selectivity Index. Summed up:
as §4

Data set [12] is described as follows: Selectivity index, ratio of GI50 for human PANC1 cells to MIC for dormant stage of Mycobacterium tuberculosis H37Ra ATCC 25177. Format: toxicity. The conditions noted are these: PANC-1 cells, read-out: Selectivity Index. Summed up: as §4
The nature of data set [13]: Selectivity index, ratio of GI50 for human HeLa cells to MIC for dormant stage of Mycobacterium tuberculosis H37Ra ATCC 25177 infected in human THP1 cells. Format: toxicity, cell-based. The conditions noted are these: read-out: Selectivity Index. Summed up:
as §4

Data set [14] can be described thus: Selectivity index, ratio of GI50 for human HeLa cells to MIC for dormant stage of Mycobacterium tuberculosis H37Ra ATCC 25177. Format: toxicity, cell-based. The conditions noted are these: read-out: Selectivity Index. Summed up:
as §4

Data set [15] can be described thus: Selectivity index, ratio of GI50 for human A549 cells to MIC for active stage of Mycobacterium tuberculosis H37Ra ATCC 25177 infected in human THP1 cells. It counts as toxicity, cell-based. The conditions noted are these: read-out: Selectivity Index. Summed up:
as §4

A short description of data set [16]: Selectivity index, ratio of GI50 for human A549 cells to MIC for active stage of Mycobacterium tuberculosis H37Ra ATCC 25177. Format: toxicity. The conditions noted are these: read-out: Selectivity Index. Summed up: as §4
Data set [17] in a line: Selectivity index, ratio of GI50 for human PANC1 cells to MIC for active stage of Mycobacterium tuberculosis H37Ra ATCC 25177 infected in human THP1 cells. Format: toxicity, cell-based. The conditions noted are these: PANC-1 cells, read-out: Selectivity Index. Summed up: as §4
Data set [18] can be described thus: Selectivity index, ratio of GI50 for human PANC1 cells to MIC for active stage of Mycobacterium tuberculosis H37Ra ATCC 25177. Format: toxicity. The conditions noted are these: PANC-1 cells, read-out: Selectivity Index. Summed up:
as §4

Data set [19] can be described thus: Selectivity index, ratio of GI50 for human HeLa cells to MIC for active stage of Mycobacterium tuberculosis H37Ra ATCC 25177 infected in human THP1 cells. Format: toxicity, cell-based. The note with it: read-out: Selectivity Index. Summed up:
as §4

A short description of data set [20]: Selectivity index, ratio of GI50 for human HeLa cells to MIC for active stage of Mycobacterium tuberculosis H37Ra ATCC 25177. It counts as toxicity, cell-based. The note with it: read-out: Selectivity Index. Summed up:
as §4

≈ marks a conversion by molar mass, not a printed value.

Eight compounds from ChEMBL document CHEMBL3992538, “Hybrids of thienopyrimidinones and thiouracils as anti-tubercular agents: SAR and docking studies” (Eur J Med Chem, 2017) can be followed below.

`COc1cc(-c2nc(SCCCn3cnc4sc5c(c4c3=O)CCCC5)n(C)c(=O)c2C#N)cc(OC)c1OC`: the MIC in data set [1] was 21.5 µg/mL (≈ 37.1 µM); in data set [2], 26.9 µg/mL (≈ 46.4 µM); in data set [3], 26.1 µg/mL (≈ 45 µM); in [4] it was 27.9 µg/mL (≈ 48.1 µM). Also, the concentration for 50% growth inhibition (GI50) turned out to be 89.7 µg/mL (≈ 155 µM) in [5], 95.7 µg/mL (≈ 165 µM) in data set [6], 24.8 µg/mL (≈ 42.8 µM) in data set [7] and 70.7 µg/mL (≈ 122 µM) in data set [8]. In addition, the selectivity ratio came to 4 in [9]; 4 in data set [10]; 1 in [11]; 1 in data set [12]; 3 in data set [13]; 3 in data set [14]. Also, the selectivity ratio worked out at 4 in data set [15]; 3 in [16]; 1 in [17]; 1 in [18]; 3 in data set [19]; 3 in data set [20].
As for `COc1cc(-c2nc(SCCCn3cnc4sc5c(c4c3=O)CCCC5)n(CCC(F)(F)C(F)(F)C(F)(F)C(F)(F)C(F)(F)C(F)(F)F)c(=O)c2C#N)cc(OC)c1OC`, the minimal inhibitory concentration (MIC) in data set [1] is 8.8 µg/mL (≈ 9.65 µM); in data set [2], more than 30 µg/mL; in [3], 11.7 µg/mL (≈ 12.8 µM); in data set [4], more than 30 µg/mL. Also, the 50% growth inhibitory concentration (GI50) in data set [5], in [6], in data set [7] and in data set [8] was more than 100 µg/mL in each case. Besides, the selectivity ratio in data set [9] was more than 11; in data set [10] it was more than 8; in data set [11], more than 11; in data set [12] it was more than 8; in data set [13], more than 11; in data set [14], more than 8. Further, the selectivity ratio in data set [15], in [16], in data set [17], in data set [18], in data set [19] and in data set [20] was more than 3 throughout.
For the compound `CCCCCn1c(SCCCn2cnc3sc4c(c3c2=O)CCCC4)nc(-c2cc(OC)c(OC)c(OC)c2)c(C#N)c1=O`, the minimal inhibitory concentration (MIC) in data set [1], in [2], in data set [3] and in data set [4] was more than 30 µg/mL in each case. For the same compound, the GI50 was more than 100 µg/mL in [5], more than 100 µg/mL in data set [6], more than 100 µg/mL in data set [7] and 73 µg/mL (≈ 115 µM) in data set [8]. Further, the selectivity ratio in data set [9] was more than 3; in data set [10], more than 3; in data set [11], more than 3; in data set [12] it was more than 3; in [13] it was 2; in data set [14], 2. Besides, the selectivity ratio is more than 3 in data set [15]; more than 3 in data set [16]; more than 3 in data set [17]; more than 3 in data set [18]; 2 in data set [19]; 2 in [20].
`CCCCCCc1cc2c(=O)n(CCSc3nc(-c4cc(OC)c(OC)c(OC)c4)c(C#N)c(=O)[nH]3)cnc2s1`: the MIC in data set [1] was 18.8 µg/mL (≈ 32.3 µM); in data set [2] it was 17.1 µg/mL (≈ 29.4 µM); in [3] it was 19.1 µg/mL (≈ 32.8 µM); in [4], 15.6 µg/mL (≈ 26.8 µM). In addition, the 50% growth inhibitory concentration (GI50) in data set [5] amounted to 96.4 µg/mL (≈ 166 µM); in [6], 96.8 µg/mL (≈ 166 µM); in [7] it was 36.5 µg/mL (≈ 62.7 µM); in data set [8] it was 76.3 µg/mL (≈ 131 µM). In addition, the selectivity ratio amounted to 5 in [9]; 5 in data set [10]; 2 in data set [11]; 2 in data set [12]; 4 in [13]; 4 in data set [14]. The selectivity ratio stood at 6 in data set [15]; 6 in data set [16]; 2 in data set [17]; 2 in [18]; 4 in data set [19]; 5 in [20].
Consider `CCCCCCCCCCCn1c(SCCCn2cnc3sc4c(c3c2=O)CCCC4)nc(-c2cc(OC)c(OC)c(OC)c2)c(C#N)c1=O`, for which the MIC in data set [1], in data set [2], in data set [3] and in [4] was more than 30 µg/mL each time. Also, the GI50 in data set [5], in data set [6], in data set [7] and in [8] was more than 100 µg/mL in each case. The selectivity ratio in data set [9], in [10], in [11], in data set [12], in data set [13] and in [14] was more than 3 each time. For the same compound, the selectivity ratio in data set [15], in [16], in data set [17], in data set [18], in [19] and in data set [20] was more than 3 each time.
With `CCCCCCCc1cc2c(=O)n(CCSc3nc(-c4cc(OC)c(OC)c(OC)c4)c(C#N)c(=O)[nH]3)cnc2s1`, the MIC in [1] came out at 13.6 µg/mL (≈ 22.8 µM); in data set [2] it was 11.1 µg/mL (≈ 18.6 µM); in [3], 17.1 µg/mL (≈ 28.7 µM); in data set [4] it was 11.1 µg/mL (≈ 18.6 µM). In addition, the 50% growth inhibitory concentration (GI50) in [5] was determined as 88.1 µg/mL (≈ 148 µM); in data set [6], 79.7 µg/mL (≈ 134 µM); in data set [7], 72.6 µg/mL (≈ 122 µM); in data set [8], 75.4 µg/mL (≈ 127 µM). Further, the selectivity ratio turned out to be 6 in [9]; 5 in [10]; 5 in data set [11]; 4 in [12]; 6 in data set [13]; 4 in data set [14]. Further, the selectivity ratio in [15] was 7; in [16] it was 7; in [17], 6; in data set [18], 7; in [19], 7; in [20], 7.
In the case of `CCCCCCCCn1c(SCCCn2cnc3sc4c(c3c2=O)CCCC4)nc(-c2cc(OC)c(OC)c(OC)c2)c(C#N)c1=O`, the minimum inhibitory concentration (MIC) in [1], in data set [2], in [3] and in data set [4] was more than 30 µg/mL each time. The GI50 in [5], in [6], in data set [7] and in data set [8] was more than 100 µg/mL each time. Further, the selectivity ratio in data set [9], in data set [10], in data set [11], in [12], in data set [13] and in data set [14] was more than 3 in each case. Further, the selectivity ratio in [15], in data set [16], in data set [17], in data set [18], in [19] and in [20] was more than 3 each time.
Turning to `Cc1ccc(-c2nc(S)nc(O)c2C#N)cc1`, the minimum inhibitory concentration (MIC) in data set [1], in data set [2], in data set [3] and in data set [4] was more than 30 µg/mL each time. In addition, the GI50 was 88.9 µg/mL (≈ 365 µM) in [5], 86.7 µg/mL (≈ 356 µM) in data set [6], more than 100 µg/mL in data set [7] and 67.6 µg/mL (≈ 278 µM) in [8]. For the same compound, the selectivity ratio in data set [9] is 3; in data set [10] it was less than 3; in [11], more than 3; in [12] it was more than 3; in data set [13], 2; in [14], 2. Also, the selectivity ratio was less than 3 in [15]; 3 in [16]; more than 3 in data set [17]; more than 3 in data set [18]; 2 in [19]; 2 in data set [20].

By MIC is commonly meant the least concentration at which growth counts as inhibited. Read a low MIC as inhibition by little substance. What is called GI50 is the concentration at which growth is held to half of that of the control.
